Measurements gathered from unrelated publications.
Lines come from different studies, so protocols differ.
CYP2C19: Cytochrome P450 2C19 (CYP2C19, Homo sapiens, UniProt P33261)
UGT1A4: UDP-glucuronosyltransferase 1A4 (UGT1A4, Homo sapiens, UniProt P22310)

N=C(N)NCc1ccc(NC(=O)c2ccc(C(=O)Nc3ccc(C4=CCN(C(=N)N)CC4)cc3)nc2)cc1 — CC50 (NIH3T3; cell growth or viability, MTS; 24 h): > 117 µM
COC(=O)C1CCN(C(=O)c2ccc(SCc3cnc4nc(N)nc(N)c4n3)nc2)CC1 — inhibition (CYP2C19; enzyme activity, inhibitor, luciferase; 10 µM): -2.45%
N=C(N)N1CC=C(c2ccc(NC(=O)c3ccc(C4=CCN(C(=N)N)CC4)cc3)cc2)CC1 — CC50 (NIH3T3; cell growth or viability, MTS; 24 h): 41 µM
COC(=O)C1CCN(C(=O)c2ccc(NCc3cnc4nc(N)nc(N)c4n3)cn2)CC1 — inhibition (CYP2C19; enzyme activity, inhibitor, luciferase; 10 µM): -1.34%
[11CH3]Oc1cccc(CCc2cc(O)c(=O)[nH]n2)c1 — tracer uptake (ATP-dependent translocase ABCB1 (Abcb1a, Mus musculus, UniProt P21447); mouse, brain; 30 min): 0.23 %ID/g
C=CC(=O)N1CC2CC(n3nc(-c4ccc(C(=O)Nc5ccccn5)cc4)c4c(N)ncnc43)CC2C1 (stereo not shown) — Tmax (male Wistar rat, plasma; oral, 10 mg/kg): 2 h
C[C@H](O)c1cc(C(=O)N[C@@H](C)Cn2ccc(-c3ccc(C#N)c(Cl)c3)n2)n[nH]1 — IC50 (UGT1A4; enzyme activity, inhibitor; human, liver microsomes): > 100 µM
COC(=O)C1CCN(C(=O)c2ccc(N(CCO)Cc3cnc4nc(N)nc(N)c4n3)cc2)CC1 — inhibition (CYP2C19; enzyme activity, inhibitor, luciferase; 10 µM): -24.5%
COc1cc2c3c(n(CCCN4CCOCC4)c(=O)c2cc1OC)-c1cc2c(cc1C3=O)OCO2 — Cmax (male beagle dog, plasma; intravenous, 10 mg/m², infusion): 106 ng/mL
N=C(N)NCc1ccc(NC(=O)c2ccc(C(=O)Nc3cnc(C4=CCN(C(=N)N)CC4)cn3)cc2)cc1 — CC50 (NIH3T3; cell growth or viability, MTS; 24 h): > 585 µM
NC(=O)C1CCCN1C(=O)Cc1ccc(N(CCCO)Cc2cnc3nc(N)nc(N)c3n2)cc1 (stereo not shown) — inhibition (CYP2C19; enzyme activity, inhibitor, luciferase; 10 µM): -4.55%
C[C@@H]1C[C@H](c2ccc(Br)cc2)c2c(cc3ccccn23)C(=O)O1 (racemic) — CC50 (HFF-1; cell growth or viability, resazurin; 72 h): 0.92 µM
CC(=O)c1cc(C(=O)N[C@@H](C)Cn2ccc(-c3ccc(C#N)c(Cl)c3)n2)[nH]n1 — IC50 (UGT1A4; enzyme activity, inhibitor; human, liver microsomes): > 50 µM
